Compound activity (PubChem BioAssay)
FGF22 binding-1: shifts melting point of recombinant human FGF22; recombinant FGF22 thermal shift, SYPRO orange fluorescence; percent of sucrose octasulfate shift, DMSO zero; activity (Tm shift, normalised), % at 9.99 µM; 340,000 tested, 1.5% active; Q9HCT0;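 active = mean Tm shift, scaled 0 neutral to 100 positive control, at about 1.3% or above, every replicate too, limit read from the data; inconclusive = no clear call, values can overlap the other calls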
PGC1a acetyl inh: PGC1a acetylation modulation, inhibitor mode; U2OS PGC1a acetylation, AlphaScreen anti-acetyl-lysine; with virally co-expressed GCN5 acetyltransferase; inhibition, % at 15.6 µM; 350,000 tested, 0.17% active; AID 651687;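 active = every replicate shows inhibition of at least 40%; inconclusive = mean inhibition at least 40% but some replicate below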;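 also: 0% = neutral control wells and 100% = positive control wells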
ERAP1 HTS inh: blocks human ERAP1 aminopeptidase activity. 340,000 tested, 0.15% active. AID 652197. recombinant ERAP1, Leu-AMC fluorescence, 60 min. inhibition, % at 10.7 µM;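 active = mean replicate inhibition of at least 30%, or all replicates individually reaching that 30% level; inactive = mean below 30% and not every replicate reaching it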;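 also: 0% = neutral control wells and 100% = L-leucinethiol positive control wells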
Target sequence (Q9NZ08 whole entry, looked up): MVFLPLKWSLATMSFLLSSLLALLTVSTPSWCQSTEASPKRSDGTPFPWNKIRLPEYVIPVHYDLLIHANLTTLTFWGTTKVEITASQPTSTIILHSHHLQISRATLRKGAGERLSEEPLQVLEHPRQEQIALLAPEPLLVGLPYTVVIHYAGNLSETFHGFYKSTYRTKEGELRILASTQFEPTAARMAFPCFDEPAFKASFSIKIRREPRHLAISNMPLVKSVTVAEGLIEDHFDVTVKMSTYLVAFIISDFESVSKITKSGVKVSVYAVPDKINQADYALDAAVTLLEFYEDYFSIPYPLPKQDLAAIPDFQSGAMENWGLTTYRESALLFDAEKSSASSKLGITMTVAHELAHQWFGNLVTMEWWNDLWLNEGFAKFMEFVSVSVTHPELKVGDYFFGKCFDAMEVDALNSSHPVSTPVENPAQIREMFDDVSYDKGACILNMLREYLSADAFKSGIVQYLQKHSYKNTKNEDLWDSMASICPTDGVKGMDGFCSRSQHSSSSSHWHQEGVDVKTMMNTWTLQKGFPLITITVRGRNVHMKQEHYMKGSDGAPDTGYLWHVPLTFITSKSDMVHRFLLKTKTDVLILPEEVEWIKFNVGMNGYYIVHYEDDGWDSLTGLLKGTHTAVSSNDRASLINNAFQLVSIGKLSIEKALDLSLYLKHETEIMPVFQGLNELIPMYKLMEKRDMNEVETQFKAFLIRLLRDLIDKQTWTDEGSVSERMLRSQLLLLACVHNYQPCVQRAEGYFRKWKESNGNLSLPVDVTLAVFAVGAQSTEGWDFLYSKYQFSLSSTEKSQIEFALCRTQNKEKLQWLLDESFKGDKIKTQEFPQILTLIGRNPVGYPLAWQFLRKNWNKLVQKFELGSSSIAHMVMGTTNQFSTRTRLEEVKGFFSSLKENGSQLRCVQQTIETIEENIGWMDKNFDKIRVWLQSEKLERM
FN deposit inh: fibronectin deposition inhibition | AH1F fibroblasts, Alexa488-fibronectin deposition fluorescence, overnight | inhibition, % at 12.6 µM | 350,000 tested, 0.086% active | AID 743247;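 active = mean inhibition across replicates of 30% or more, regardless of how many single replicates reach that level; inconclusive = mean under 30% yet at least half of replicates reach 30%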;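 also: positive control wells lacked labelled fibronectin entirely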
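Measured by – fluorescence 485/525 nm · System – AH1F fibroblast monolayer, labelled fibronectin deposition · Amount – 10000 cells per well · Buffer or medium – serum-reduced DMEM (2% serum) · Doses – single dose, pinned · Also added – fluorescent fibronectin at 24 nM final · Schedule – 1 h cell attachment, overnight exposure to compound and label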
SIRT5 inh: sirtuin-5 (human) deacylase inhibition | Q9NXA8 | Purified SirT5, succinyl-peptide AMC, trypsin-coupled fluorescence | inhibition, % at 15 µM | 330,000 tested, 1.1% active; in the data active = inhibition above about 15%; inconclusive = no clear call, values can overlap the other calls
FGF22 binding-2: binders of human FGF22 by thermal shift | 1,000 tested, 2% active | thermal shift activity, °C (ΔTm) at 38 µM | shares compounds with FGF22 binding-1 | recombinant FGF22 thermal shift, SYPRO orange fluorescence;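 active = fitted rise in melting shift crosses a set limit at or below the top valid dose tested; inconclusive = flat fit at mid-level activity, or a poor quality fit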
TSA no protein: shows thermal shift signal without protein, FGF22 counter-screen. shares compounds with FGF22 binding-1. AC50, µM (titrated, usually from 38 µM). 1,000 tested, 2% active. compound-only SYPRO orange thermal shift counter-screen, no protein;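 active = rising signal whose fitted curve reaches the 0.54 level within the top valid dose, showing a melting point, actives reach about 13 µM in these data; inactive = the rest, including activity in the opposite direction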; also: value is where the raw curve crosses a fixed level and not half-maximal
COX5a expr inh: reduces COX5a expression driven by PGC-1a in C2C12 myotubes; maximal activity, %; 45 tested, under 10 active; C2C12 myotubes PGC-1a adenovirus, COX5a qPCR; AID 743461; shares compounds with PGC1a acetyl inh;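 active = fitted dose curve reaching 40% activity at or below the highest valid dose tested; inconclusive = flat fit between 30% and 70%, or an unusable fit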
AID743468: change in PGC-1a target gene PDK4 expression, dose response, C2C12 myotubes, RT-qPCR, cherry-pick | shares compounds with PGC1a acetyl inh | PGC-1a adenovirus, PDK4 mRNA qPCR | PDK4 expression increase, % at 19.5 µM | 45 tested, under 10 active | AID 743468;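 active = fitted curve reaching a 40% PDK4 expression rise at or below the top valid tested dose; inconclusive = no clear call, values can overlap the other calls; inactive = the rest, including shifts the wrong way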
Starred values were filed as active, the others as inactive; i = inactive; ? = inconclusive; / = not tested or not shown; ! = not confirmed by another sample. Hits are enriched below; roughly 2.2% of the tested compounds scored in any of these assays.

SMILES	FGF22 binding-1	PGC1a acetyl inh	ERAP1 HTS inh	FN deposit inh	SIRT5 inh	COX5a expr inh	AID743468	others
C[C@@H]1CN([C@H](C)CO)C(=O)Cc2cc(NC(=O)Nc3ccc(F)cc3)ccc2O[C@H]1CN(C)C	0	-14	-3	/	5	/	/
O=C(NC1CCCCC1)C(c1ccccc1F)N(Cc1ccco1)C(=O)c1ccccn1 (stereo not given)	0	6	1	10	-2	/	/
C[C@@H]1CN([C@H](C)CO)C(=O)CCCn2cc(nn2)CO[C@@H]1CN(C)C(=O)OCc1ccccc1	/	?	/	2	/	/	/
CC(C)NC(=O)Nc1ccc2c(c1)C(=O)N([C@@H](C)CO)C[C@@H](C)[C@H](CN(C)C(=O)CCCN(C)C)OCCCC[C@H](C)O2	/	-5	/	0	/	/	/
O=S(=O)(NCC[C@@H]1CC[C@@H](NS(=O)(=O)c2cccc(F)c2)[C@H](CO)O1)c1cccc(F)c1	0	1	-1	/	3	/	/
CO[C@H]1CN(C)C(=O)c2cc(NC(=O)NC3CCCCC3)ccc2OC[C@H](C)N(C(C)=O)C[C@@H]1C	0	0	0	4	-4	/	/
Cc1noc(C)c1NC(=O)N[C@@H]1CC[C@@H](CC(=O)Nc2ccc(-c3ccccc3)cc2)O[C@@H]1CO	0	8	3	14	-1	/	/
O=C(/C=C/c1ccccc1)NCC(=O)N/N=C\c1cccnc1	0	/	-3	4	4	/	/
Cc1ccc(-c2ccc([C@H]3[C@@H](CO)N4C(=O)CN(C(=O)c5ccc(F)cc5)C[C@@H]34)cc2)cc1	1.8*	9	1	/	2	/	/	FGF22 binding-2=0.12;TSA no protein=i
COc1ccccc1OCCSc1nc2ccccc2n1CC(=O)O	0	/	0	-1	-1	/	/
C[C@H]1CN([C@@H](C)CO)C(=O)c2ccccc2-c2ccccc2CO[C@@H]1CN(C)C(=O)c1ccncc1	/	/	/	17	/	/	/
C#CCN(C[C@@H]1[C@@H](OC(=O)NCCCCCC)[C@@H](OC(=O)NCCCCCC)Cn2c(=O)ccc(=O)n21)S(=O)(=O)c1ccc(C)cc1	0	92*	0	8	-2	-39	88*
COc1ccccc1C#Cc1ccc([C@H]2[C@H](C#N)N(C(=O)C3CCCC3)[C@H]2CO)cc1	/	65*	-2	13	3	-33	3
CCN(CC(=O)NCc1ccc(Cl)cc1)C(=O)CSCC(=O)Nc1ccc(C)cc1	-1	-83	-1	2	11	-24	-10
CCC(C)N(C(=O)COC(=O)CSc1ccc(C)c(C)c1)C1CCS(=O)(=O)C1 (stereo not given)	0	/	-1	2	-1	/	/
COc1ccc(NC(=S)NC23CN4CN(CN(C4)C2)C3)cc1	/	6	/	3	/	/	/
Cc1ccc(S(=O)(=O)N(C)C[C@@H]2Oc3cc(C#Cc4ccncc4)ccc3S(=O)(=O)N([C@@H](C)CO)C[C@H]2C)cc1	0	60*	1	/	15*	-25	-23
CCS(=O)(=O)Nc1ccc2c(c1)C(=O)N(C)C[C@H](OC)[C@H](C)CN(C)[C@@H](C)CO2	0	0	1	0	-4	/	/
O=C(C[C@@H]1C=C[C@H](NC(=O)CN2CCOCC2)[C@H](CO)O1)NCCc1ccncc1	/	3	-2	4	0	/	/
Cc1ccccc1-n1nnnc1Sc1nnnn1-c1ccccc1	/	?	/	/	/	-38	-44
Cc1noc(C)c1S(=O)(=O)N(C)C[C@H]1Oc2ccc(NC(=O)Nc3ccc4c(c3)OCO4)cc2C(=O)N([C@@H](C)CO)C[C@H]1C	0	2	-1	-6	4	/	/
Cc1ccc(S(=O)(=O)N(C)C[C@@H]2Oc3cc(C#Cc4ccncc4)ccc3S(=O)(=O)N([C@H](C)CO)C[C@H]2C)cc1	0	?	-2	9	16*	-49	-23
COc1ccc(C(=O)Nc2cccc(NC(=O)c3ccc(OC)c(OC)c3)n2)cc1OC	0	61*	-3	4	-1	-32	44*
N#Cc1cc(Oc2cccc3cccnc23)c(-n2nnc3ccccc32)cc1C#N	0	-139	3	/	0	-37	-50
COCCSc1ccccc1C(=O)Nc1cc(C)on1	0	?	0	/	-5	-23	3
OC(c1cc(C(F)(F)F)nc2c(C(F)(F)F)cccc12)C1CCCCN1 (stereo not given)	0	-78	3	-6	-1	-27	-11
Cc1ccc(Cn2ncc(Cl)c(Cl)c2=O)cc1	0	-112	-2	-2	/	-35	12
CCN1CCN(Cc2ccc(NC(=O)c3ccc(C)c(NC(=O)c4c[nH]c5cc(C(F)(F)F)ccc5c4=O)c3)cc2C(F)(F)F)CC1	0	78*!	3	-13	-6	-30	-25
Cc1cc(C)c2sc(NC(=O)c3ccc(N4C(=O)CCC4=O)cc3)nc2c1	0	5	/	-5	-4	/	/
COc1ccc(NC(=O)CN(c2ccc(C(C)C)cc2)S(=O)(=O)c2c(C)noc2C)cc1OC	13*	-6	/	5	/	/	/	FGF22 binding-2=-0.036;TSA no protein=i
